# Reference: ChEMBL document CHEMBL1124947, “Cationic antiprotozoal drugs. Trypanocidal activity of 2-(4'-formylphenyl)imidazo[1,2-a]pyridinium guanylhydrazones and related derivatives of quaternary heteroaromatic compounds” (J Med Chem, 1990)
# How the values were obtained:
# Assay type in all cases: functional
# Mus musculus [1] = assay: Trypanocidal Activity at I.C.E. value 0.71 when administered subcutaneously.
# Outline: (§1)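 Mice, in groups of five per dose, were given a standard inoculum of blood-stage T. rhodesiense that is lethal to all untreated controls, then dosed subcutaneously. Usually 11 dose levels were used (2^n × 0.42 mg/kg).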
# [2] = tested on: Trypanosoma brucei rhodesiense; assay: In Vitro measurement of inhibition of thymidine uptake in cell culture of Trypanosoma rhodesiense; conditions: read-out: ID50 (the source's name)
# Outline: (§2)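 Parasites harvested from infected rats and incubated 3 h across a drug concentration series, usually 0.1–100 µg/mL. Incorporation of radiolabeled thymidine measured. ID50 is the concentration (µg/mL) producing 50% inhibition.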
# [3] = tested on: Trypanosoma brucei rhodesiense; assay: In Vitro measurement of inhibition of leucine uptake in cell culture of Trypanosoma rhodesiense; conditions: read-out: ID50 (the source's name)
# Outline: (§3)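 Trypanosomes harvested from infected rats, cultured 3 h with several concentrations of drug, usually 0.1–100 µg/mL. Radiolabeled L-leucine uptake measured. ID50 is the concentration in µg/mL giving 50% inhibition of incorporation.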
# Mus musculus [4] = assay: Trypanocidal Activity at I.C.E. value 0.67 when administered subcutaneously.; outline: as §1
# Mus musculus [5] = assay: Trypanocidal Activity at I.C.E. value 0.38 when administered subcutaneously.
# Outline: (§4)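 Blood-stage T. rhodesiense infection came from a standard inoculum lethal to all untreated mice. Drug was given by subcutaneous injection to groups of five mice. Survival beyond 30 days counted as cure. […] Sub-curative doses scored 0, and data were normalized at each dose.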
# Mus musculus [6] = assay: Trypanocidal Activity at I.C.E. value 0.29 when administered subcutaneously.; outline: as §4
# Mus musculus [7] = assay: Trypanocidal Activity at I.C.E. value 0.32 when administered subcutaneously.; outline: as §4
# Mus musculus [8] = assay: Trypanocidal Activity at I.C.E. value 0.47 when administered subcutaneously.; outline: as §4
# Mus musculus [9] = assay: Trypanocidal Activity at I.C.E. value 0.65 when administered subcutaneously.; outline: as §1
# Mus musculus [10] = assay: Trypanocidal Activity at I.C.E. value 0.52 when administered subcutaneously.; outline: as §4
# Mus musculus [11] = assay: Trypanocidal Activity at I.C.E. value 0.45 when administered subcutaneously.; outline: as §4
# Mus musculus [12] = assay: Trypanocidal Activity at I.C.E. value 0.59 when administered subcutaneously.; outline: as §1
# Mus musculus [13] = assay: Trypanocidal Activity at I.C.E. value 0.24 when administered subcutaneously.; outline: as §4
# Mus musculus [14] = assay: Trypanocidal Activity at I.C.E. value 0.34 when administered subcutaneously.; outline: as §4
# Mus musculus [15] = assay: Trypanocidal Activity at I.C.E. value 0.16 when administered subcutaneously.
# Mus musculus [16] = assay: Trypanocidal Activity at I.C.E. value 0.44 when administered subcutaneously.; outline: as §4
# Mus musculus [17] = assay: Trypanocidal Activity at I.C.E. value 0.57 when administered perorally.
# Mus musculus [18] = assay: Trypanocidal Activity at I.C.E. value 0.57 when administered subcutaneously.; outline: as §1
# Mus musculus [19] = assay: Trypanocidal Activity at I.C.E. value 0.39 when administered subcutaneously.; outline: as §4
# [20] = tested on: Trypanosoma brucei rhodesiense; assay: In Vitro measurement of inhibition of Leucine uptake in cell culture of Trypanosoma rhodesiense.; conditions: read-out: ID50 (the source's name); outline: as §3
# [21] = tested on: Trypanosoma brucei rhodesiense; assay: In Vitro measurement of inhibition of thymidine uptake in cell culture of Trypanosoma rhodesiense.; conditions: read-out: ID50 (the source's name); outline: as §2
# Mus musculus [22] = assay: Trypanocidal Activity at I.C.E. value 0.36 when administered subcutaneously.
smiles,measurement,setting,value
Br.Cc1ccn2cc(-c3ccc(/C=N/NC(=N)NO)cc3)[n+](C)c2c1.[Br-],CD50,Mus musculus [1],0.2 mg/kg
same,IC50,[2],0.9 µg/mL
same,IC50,[3],0.7 µg/mL
Br.CCNC(=N)N/N=C/c1ccc(OCc2cn3cc(C)ccc3[n+]2C)cc1.[Br-],CD50,Mus musculus [4],0.4 mg/kg
Br.CC(Cc1ccncc1)NC(=N)N/N=C/c1ccc(-c2cn3ccccc3[n+]2C)cc1.[Br-] (centres undefined),CD50,Mus musculus [5],0.8 mg/kg
Br.C[n+]1c(-c2ccc(/C=N/NC(=N)N)cc2)c([N+](=O)[O-])n2ccccc21.[Br-],IC50,[2],2.7 µg/mL
same,CD50,Mus musculus [6],3.3 mg/kg
same,IC50,[3],1.7 µg/mL
Br.C/N=C(/NC)N/N=C/c1ccc(OCc2cn3c(C)cccc3[n+]2C)cc1.[Br-],CD50,Mus musculus [7],3.3 mg/kg
CCSc1ccc2n(c1)cc(-c1ccc(/C=N/Nc3nc(N)nc(N)n3)cc1)[n+]2C.Cc1ccc(S(=O)(=O)[O-])cc1,CD50,Mus musculus [1],1.6 mg/kg
same,IC50,[2],0.6 µg/mL
same,IC50,[3],> 10 µg/mL
Br.CCS(=O)(=O)c1ccc2n(c1)cc(-c1ccc(/C=N/NC(=N)N)cc1)[n+]2C.[Br-],CD50,Mus musculus [4],0.8 mg/kg
Br.C[n+]1c(COc2ccc(/C=N/NC(=N)N)cc2)cn2ccccc21.[Br-],CD50,Mus musculus [8],0.1 mg/kg
same,IC50,[2],0.8 µg/mL
same,IC50,[3],0.9 µg/mL
Br.Cc1ccc2n(c1)cc(/C=C/c1ccc(/C=N/NC(=N)N)cc1)[n+]2C.[Br-],CD50,Mus musculus [9],0.8 mg/kg
Br.CCNC(=N)N/N=C/c1ccc(OCc2cn3c(C)cccc3[n+]2C)cc1.[Br-],CD50,Mus musculus [10],0.4 mg/kg
Br.Cc1c(-c2ccc(/C=N/NC(=N)N)cc2)[n+](C)c2ccccn12.[Br-],CD50,Mus musculus [11],0.2 mg/kg
Br.CCCNC(=N)N/N=C/c1ccc(-c2cn3ccccc3[n+]2C)cc1.[Br-],CD50,Mus musculus [12],0.1 mg/kg
Br.Cc1ccn2cc(-c3ccc(/C=N/NC(=N)N4CCN(C)CC4)cc3)[n+](C)c2c1.[Br-],CD50,Mus musculus [13],3.3 mg/kg
C[n+]1c(-c2ccc(C(N)=S)cc2)cn2ccccc21.Cc1ccc(S(=O)(=O)[O-])cc1,CD50,Mus musculus [14],53 mg/kg
C[n+]1c(-c2ccc(/C=N/NC(N)=S)cc2)cn2ccccc21.Cc1ccc(S(=O)(=O)[O-])cc1,CD50,Mus musculus [13],106 mg/kg
Cc1ccc2n(c1)cc(-c1ccc(C(=N)NO)cc1)[n+]2C.[Cl-],CD50,Mus musculus [15],106 mg/kg
Br.C[n+]1c(-c2ccc(/C=N/NC3=NCCN3)cc2)cn2c1CCCC2.[Br-],CD50,Mus musculus [16],0.4 mg/kg
Br.Cn1cc[n+](C)c1COc1ccc(/C=N/NC(=N)N)cc1.[Br-],CD50,Mus musculus [15],6.6 mg/kg
Br.CCNC(=N)N/N=C/c1ccc(-c2cn3ccc(C)cc3[n+]2C)cc1.[Br-],CD50,Mus musculus [17],13 mg/kg
same,CD50,Mus musculus [18],0.1 mg/kg
Br.C[n+]1c(COc2ccc(/C=N/NC(=N)NO)cc2)cn2ccccc21.[Br-],CD50,Mus musculus [18],0.4 mg/kg
Br.CSC(=N)N/N=C/c1ccc(OCc2cn3ccccc3[n+]2C)cc1.[Br-],CD50,Mus musculus [16],26 mg/kg
same,IC50,[2],4.6 µg/mL
same,IC50,[3],3.3 µg/mL
Cc1ccc2n(c1)cc(-c1ccc(/C=N/Nc3nc[nH]n3)cc1)[n+]2C.[Br-],CD50,Mus musculus [19],13 mg/kg
same,IC50,[2],3.8 µg/mL
C[n+]1c(-c2ccc(/C=N/Nc3cc(N)[nH]n3)cc2)cn2ccccc21.[Br-],CD50,Mus musculus [6],13 mg/kg
Cc1ccc2n(c1)cc(-c1ccc(/C=N/Nc3cc(N)[nH]n3)cc1)[n+]2C.[Br-],IC50,[2],> 10 µg/mL
same,CD50,Mus musculus [6],26 mg/kg
same,IC50,[3],> 10 µg/mL
Br.C/N=C(\NC)N/N=C/c1ccc(OCc2n(C)c3ccccc3[n+]2C)cc1.[Br-],CD50,Mus musculus [14],3.3 mg/kg
Br.C[n+]1c(-c2ccc(/C=N/NC(=N)NCCN3CCOCC3)cc2)cn2ccccc21.[Br-],CD50,Mus musculus [5],0.8 mg/kg
same,IC50,[20],11.7 µg/mL
same,IC50,[21],2.3 µg/mL
Br.C/N=C(/N/N=C/c1ccc(-c2cn3ccc(C)cc3[n+]2C)cc1)SC.[Br-],CD50,Mus musculus [5],26 mg/kg
Br.C[n+]1c(-c2ccc(/C=N/NC3=NCCCN3)cc2)cn2ccsc21.[Br-],CD50,Mus musculus [8],0.2 mg/kg
Br.CC/N=C(\NCC)N/N=C/c1ccc(OCc2cn3cc(C)ccc3[n+]2C)cc1.[Br-],CD50,Mus musculus [22],1.6 mg/kg
Br.Cc1ccn2cc(-c3ccc(/C=N/NC4=NCCCN4)cc3)[n+](C)c2c1.[Br-],CD50,Mus musculus [17],6.6 mg/kg
same,CD50,Mus musculus [4],0.1 mg/kg
same,IC50,[2],0.7 µg/mL
same,IC50,[3],1.1 µg/mL
